From ChEMBL document CHEMBL3864151, “Discovery of imidazopyridazines as potent Pim-1/2 kinase inhibitors” (Bioorg Med Chem Lett, 2016)
≈ marks a conversion by molar mass, not a printed value. Calls of active or inactive are those of the source. No cut-off for these calls is given here.

Key:
[1] = target: Glycogen synthase kinase-3 alpha (Homo sapiens) (UniProt P49840); assay: Competitive binding affinity to full length wild type human GSK3A expressed in bacterial expression system at 10 uM by kinomescan method relative to control
In short: (§1)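 DiscoveRX scanMAX kinase panel of protein and lipid kinases and common mutants; competitive binding of compound at 10 µM expressed as percentage of control (POC).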

[2] = Antiproliferative activity against PTEN-deficient human OPM2 cells after 72 hrs by CellTiter-Glo assay; type: functional, cell-based; conditions: OPM-2, 72 h
[3] = target: Casein kinase II subunit alpha (Homo sapiens) (UniProt P68400); assay: Competitive binding affinity to full length wild type human CSNK2A1 expressed in mammalian expression system at 10 uM by kinomescan method relative to control; in short: as §1
Homo sapiens = organism: Homo sapiens; assay: Competitive binding affinity to wild type human DYRK at 10 uM by kinomescan method relative to control; in short: as §1
[4] = Antiproliferative activity against human L363 cells after 72 hrs by CellTiter-Glo assay; type: functional, cell-based; conditions: L-363, 72 h
[5] = target: Phosphatidylinositol 4-phosphate 5-kinase type-1 gamma (Homo sapiens) (UniProt O60331); assay: Competitive binding affinity to partial length wild type human PIP5K1C expressed in mammalian expression system at 10 uM by kinomescan method relative to control; in short: as §1
MDR1 = assay: Permeability in rat LLC-PK1 cells expressing MDR1
[6] = target: Casein kinase II subunit alpha' (Homo sapiens) (UniProt P19784); assay: Competitive binding affinity to full length wild type human CSNK2A2 expressed in mammalian expression system at 10 uM by kinomescan method relative to control; in short: as §1
[7] = Antiproliferative activity against human KMS28BM cells after 72 hrs by CellTiter-Glo assay; type: functional, cell-based; conditions: KMS-28BM
KMS-12-BM [8] = assay: Induction of apoptosis in human KMS-12-BM cells assessed as increase in cleaved caspase 7 levels at […] after 4 to 72 hrs by Western blot method; type: functional, cell-based
KMS-12-BM [9] = assay: Induction of apoptosis in human KMS-12-BM cells assessed as increase in cleaved-PARP levels at […] after 4 to 72 hrs by Western blot method; type: functional, cell-based
[10] = Antiproliferative activity against human MM1S cells after 72 hrs by CellTiter-Glo assay; type: functional, cell-based; conditions: MM1.S
[11] = Volume of distribution at steady state in Sprague-Dawley rat at 2 mg/kg, iv; type: ADME, organism-based; conditions: in vivo, read-out: Vdss
In short: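 Male Sprague Dawley rats, 3 animals per dosing route, mean values. iv dose 2 mg/kg as a solution in DMSO; po dose 5 mg/kg in 1% Tween 80, 2% HPMC, 97% water/methanesulfonic acid pH 2.2.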

[12] = Antiproliferative activity against human RPMI8226 cells after 72 hrs by CellTiter-Glo assay; type: functional, cell-based; conditions: RPMI-8226, 72 h
[13] = Antiproliferative activity against human U266B1 cells harboring BRAF mutant after 72 hrs by CellTiter-Glo assay; type: functional, cell-based; conditions: U-266, 72 h
[14] = Aqueous solubility in pH 7.4 PBS after 48 to 72 hrs by HPLC analysis; type: physicochemical
In short: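 Aqueous solubility determined in 0.01N HCl, PBS (pH 7.4) and FaSIF (pH 6.8).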

[15] = target: Serine/threonine-protein kinase VRK2 (Homo sapiens) (UniProt Q86Y07); assay: Competitive binding affinity to partial length wild type human VRK2 expressed in mammalian expression system at 10 uM by kinomescan method relative to control; in short: as §1

## C[C@@H]1C[C@H](N)CN(c2ccncc2Nc2ncc3ccc(-c4c(F)cccc4F)nn23)C1
[1]
  Activity: 1.4%
[2]
  IC50: 4380 nM
[3]
  Activity: 4.2%
Homo sapiens
  Activity: 3.4%
[4]
  IC50: 332 nM
[5]
  Activity: 7%
MDR1
  Papp: 4.5 ×10⁻⁶ cm/s
[6]
  Activity: 2%
[7]
  IC50: 86 nM
KMS-12-BM [8]
  Activity: Active
KMS-12-BM [9]
  Activity: Active
[10]
  IC50: 361 nM
[11]
  Vd: 7.3 L/kg
[12]
  IC50: 569 nM
[13]
  IC50: 10000 nM
[14]
  solubility: 180 µg/mL (≈ 413 µM)
[15]
  Activity: 9.2%
